{"data": "Measured values pooled from the literature", "cell line": "HeLa", "effect on": "cell growth or viability", "note": "Lines come from different studies, so protocols differ. pIC50: −log10 of the molar value."}
{"Compound": "Oc1c(I)cc(I)c2cccnc12", "technique": "MTT", "time": "48 h", "measurement": "pIC50", "result": "< 4.00"}
{"Compound": "CC1(C)[C@@H](O)CC[C@]2(C)[C@H]3C(=O)C=C4[C@@H]5C[C@@](C)(C(=O)O)CC[C@]5(C)CC[C@@]4(C)[C@]3(C)CC[C@@H]12", "technique": "MTT", "time": "48 h", "measurement": "pIC50", "result": 4.76}
{"Compound": "CC1(C)SC2C(NC(=O)C(NC(=O)C3=C(O)C(Cc4ccc(F)cc4)NC3=O)c3ccccc3)C(=O)N2C1C(=O)O (centres unmarked)", "technique": "ATP luminescence", "time": "48 h", "measurement": "IC50", "result": "123 µg/mL"}
{"Compound": "C(C#CC1CC1)#CC1CC1", "technique": "MTT", "time": "24 h", "measurement": "IC50", "result": "14.5 µg/mL"}
{"Compound": "COc1cccc(Oc2ccccc2NC(=O)CNC(=O)c2c(C)cc(C)cc2C)c1", "measurement": "pIC50", "result": 5.19}
{"Compound": "COc1cccc(C(=O)c2cc3c(-c4ccccc4)c(OC)ccc3o2)c1", "measurement": "pIC50", "result": 5.27}
{"Compound": "CCCC#CC#CCCC", "technique": "MTT", "time": "24 h", "measurement": "IC50", "result": "105 µg/mL"}
{"Compound": "CC(=O)O[C@H](C)C(=O)CCCCCCC(=O)Nc1ccccc1", "technique": "XTT", "measurement": "pIC50", "result": "< 4.30"}
{"Compound": "COc1cc(C)c(-c2c(C)cc(OC)c3c(=O)cc(-c4ccccc4)oc23)c2oc(-c3ccccc3)cc(=O)c12", "technique": "MTT", "time": "48 h", "measurement": "pIC50", "result": 4.93}
{"Compound": "COc1cccc(C(=O)c2cc3c(-c4ccccc4)c(O)ccc3o2)c1", "measurement": "pIC50", "result": 4.57}
{"Compound": "Oc1c(I)cc(Cl)c2cccnc12", "technique": "MTT", "time": "48 h", "measurement": "pIC50", "result": 4.15}
{"Compound": "COc1cc(OC)c2c(=O)cc(-c3ccc(Br)cc3)oc2c1-c1c(OC)cc(OC)c2c(=O)cc(-c3ccc(Br)cc3)oc12", "technique": "MTT", "time": "48 h", "measurement": "pIC50", "result": 4.02}
{"Compound": "COc1cc(C(=O)Nc2cc(OC)c3ccccc3n2)nc(C(=O)Nc2cc(OC)c3ccccc3n2)c1", "technique": "ATP luminescence", "time": "72 h", "measurement": "pIC50", "result": "< 4.40"}
{"Compound": "COc1cc(OC)c2c(=O)cc(-c3ccc(N(C)C)cc3)oc2c1", "technique": "MTT", "time": "48 h", "measurement": "pIC50", "result": 4.25}
{"Compound": "O=C(Nc1cc(OCCN2CCCC2)c2ccccc2n1)c1cc(Cl)cc(C(=O)Nc2cc(OCCN3CCCC3)c3ccccc3n2)n1", "technique": "ATP luminescence", "time": "72 h", "measurement": "pIC50", "result": 5.33}
{"Compound": "COc1cc(OC)c2c(=O)cc(-c3ccc(C(F)(F)F)cc3)oc2c1", "technique": "MTT", "time": "48 h", "measurement": "pIC50", "result": "< 4.00"}
{"Compound": "CC1(C)SC2C(NC(=O)C(NC(=O)C3=C(O)C(Cc4ccccc4)NC3=O)c3ccccc3)C(=O)N2C1C(=O)O (centres unmarked)", "technique": "ATP luminescence", "time": "48 h", "measurement": "IC50", "result": "122 µg/mL"}
{"Compound": "COC(=O)CN=c1scc(-c2ccccc2)n1-c1ccc(OC)cc1", "technique": "MTT", "time": "72 h", "measurement": "pIC50", "result": 5.17}
{"Compound": "O=C(Nc1cc(OCCN2CCCC2)c2ccccc2n1)c1cc(OCc2ccc(F)cc2)cc(C(=O)Nc2cc(OCCN3CCCC3)c3ccccc3n2)n1", "technique": "ATP luminescence", "time": "72 h", "measurement": "pIC50", "result": 4.89}
{"Compound": "C=CCC[C@@H]1NC(=O)[C@H]2CCCN2C(=O)[C@H](Cc2ccccc2)NC(=O)C(C)(C)NC1=O", "technique": "XTT", "measurement": "pIC50", "result": "< 4.00"}
{"Compound": "COC(=O)CN=c1scc(-c2ccccc2)n1-c1ccc(Cl)cc1", "technique": "MTT", "time": "72 h", "measurement": "pIC50", "result": 4.77}
{"Compound": "CC(C)CC1NC(=O)C(C(=O)NC(C(=O)NC2C(=O)N3C2SC(C)(C)C3C(=O)O)c2ccccc2)=C1O (centres unmarked)", "technique": "ATP luminescence", "time": "48 h", "measurement": "IC50", "result": "69.1 µg/mL"}
{"Compound": "NCCCOc1cc(NC(=O)c2cc(Cl)cc(C(=O)Nc3cc(OCCCN)c4ccccc4n3)n2)nc2ccccc12", "technique": "ATP luminescence", "time": "72 h", "measurement": "pIC50", "result": 6.15}
{"Compound": "CC(C)(C)OCC1NC(=O)C(C(=O)NC(C(=O)NC2C(=O)N3C2SC(C)(C)C3C(=O)O)c2ccccc2)=C1O (centres unmarked)", "technique": "ATP luminescence", "time": "48 h", "measurement": "IC50", "result": "106 µg/mL"}
{"Compound": "NCCOc1cc(NC(=O)c2cc(OCc3ccc(F)cc3)cc(C(=O)Nc3cc(OCCN)c4ccccc4n3)n2)nc2ccccc12", "technique": "ATP luminescence", "time": "72 h", "measurement": "pIC50", "result": 5.02}
{"Compound": "COc1cc(C)cc2oc(-c3ccc(N(C)C)cc3)cc(=O)c12", "technique": "MTT", "time": "48 h", "measurement": "pIC50", "result": 4.62}
{"Compound": "COc1cc(OC)cc(C(=O)c2cc3c(-c4ccccc4)c(OC)ccc3o2)c1", "measurement": "pIC50", "result": "< 4.30"}
{"Compound": "O=C(/C=C/c1cccc2c1B(O)OC2)Nc1ccccc1", "technique": "ATP luminescence", "time": "72 h", "measurement": "pIC50", "result": "< 4.50"}
{"Compound": "COc1cc(OC)c2c(=O)cc(-c3ccccc3Br)oc2c1", "technique": "MTT", "time": "48 h", "measurement": "pIC50", "result": "< 4.00"}
{"Compound": "Cc1c(O)c(=O)ccn1-c1ccc(C(=O)O)cc1", "technique": "MTT", "time": "72 h", "measurement": "pIC50", "result": 3.22}
{"Compound": "C#CCOc1ccc(C(=O)c2cccc(NC(=O)CCc3cccc4c3B(O)OC4)c2)cc1", "technique": "ATP luminescence", "time": "72 h", "measurement": "pIC50", "result": 5.88}
{"Compound": "NCCCOc1cc(NC(=O)c2cccc(C(=O)Nc3cc(OCCCN)c4ccccc4n3)n2)nc2ccccc12", "technique": "ATP luminescence", "time": "72 h", "measurement": "pIC50", "result": 5.85}
{"Compound": "COc1ccc(C(=O)O[C@@H]2CN3Cc4c(cc5c(c4OC)OCO5)[C@@]24C=C[C@H](OC)C[C@@H]34)cc1", "technique": "WST-1", "time": "48 h", "measurement": "pIC50", "result": "< 5.00"}
{"Compound": "COc1cc(C#CC#Cc2cc(OC)cc(OC)c2)cc(OC)c1", "technique": "MTT", "time": "24 h", "measurement": "IC50", "result": "4.51 µg/mL"}
{"Compound": "Oc1c(Br)cc(Br)c2cccnc12", "technique": "MTT", "time": "48 h", "measurement": "pIC50", "result": 4.08}
{"Compound": "CCN1CCN(C(=O)N[C@@H](C(=O)N[C@@H]2C(=O)N3[C@@H]2SC(C)(C)[C@@H]3C(=O)O)c2ccccc2)C(=O)C1=O", "technique": "ATP luminescence", "time": "48 h", "measurement": "IC50", "result": "68.2 µg/mL"}
{"Compound": "COc1cc(C)cc2oc(-c3ccccc3Br)cc(=O)c12", "technique": "MTT", "time": "48 h", "measurement": "pIC50", "result": 4.12}
{"Compound": "COc1cccc2c1C(=O)c1c(O)c3c(c(O)c1C2=O)C[C@@](O)(C(=O)CO)C[C@@H]3O[C@H]1C[C@H](N)[C@H](O)[C@H](C)O1", "technique": "MTT", "time": "72 h", "measurement": "pIC50", "result": 5.44}
{"Compound": "O=C(Cn1ccnc1[N+](=O)[O-])NCc1ccccc1", "measurement": "pIC50", "result": "< 3.42"}
{"Compound": "CCCCCCC#CC#CCCCCCC", "technique": "MTT", "time": "24 h", "measurement": "IC50", "result": "36 µg/mL"}
{"Compound": "Cc1c(O)c(=O)ccn1CCO", "technique": "MTT", "time": "72 h", "measurement": "pIC50", "result": "≤ 4.00"}
{"Compound": "CC1(C)SC2C(NC(=O)C(NC(=O)C3=C(O)C4CCCN4C3=O)c3ccccc3)C(=O)N2C1C(=O)O (centres unmarked)", "technique": "ATP luminescence", "time": "48 h", "measurement": "IC50", "result": "52.1 µg/mL"}
{"Compound": "O=C(Nc1cc(OCCN2CCCC2)c2ccccc2n1)c1cc(OCCN2CCCC2)cc(C(=O)Nc2cc(OCCN3CCCC3)c3ccccc3n2)n1", "technique": "ATP luminescence", "time": "72 h", "measurement": "pIC50", "result": 5.64}
{"Compound": "COc1cc(OC)c2c(=O)cc(-c3ccc(C(F)(F)F)cc3)oc2c1-c1c(OC)cc(OC)c2c(=O)cc(-c3ccc(C(F)(F)F)cc3)oc12", "technique": "MTT", "time": "48 h", "measurement": "pIC50", "result": "< 4.00"}
